Results from ChEMBL document CHEMBL2010753, “Free radical scavenging and antiproliferative properties of Biginelli adducts” (2012).
Values after ≈ are worked out from the molar mass of the structure shown. Active and inactive are the calls of the source. The calls are words filed in the database; no cut-off is given here.

Columns and labels:
Format in all cases: functional
OVCAR-3 = test: Growth inhibition of human OVCAR3 cells after 48 hrs by sulforhodamine B assay; conditions: OVCAR-3, 48 h
NCI-H460 = test: Growth inhibition of human NCI-H460 cells after 48 hrs by sulforhodamine B assay; conditions: NCI-H460, 48 h
HT-29 = test: Growth inhibition of human HT-29 cells after 48 hrs by sulforhodamine B assay; conditions: HT-29, 48 h
786-0 = test: Growth inhibition of human 786-0 cells after 48 hrs by sulforhodamine B assay; conditions: 786-0, 48 h
U-251 = test: Growth inhibition of human U251 cells after 48 hrs by sulforhodamine B assay; conditions: U-251, 48 h
PC-3 = test: Growth inhibition of human PC3 cells after 48 hrs by sulforhodamine B assay; conditions: PC-3, 48 h
[1] = Growth inhibition of human NCI-ADR-RES cells after 48 hrs by sulforhodamine B assay
[2] = Antioxidant activity assessed as scavenging of DPPH at 160 uM after 30 mins by spectrophotometry
[3] = Antioxidant activity assessed as scavenging of DPPH at 20.3 uM up to 10 mins by spectrophotometry
Outline: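 Kinetic run: reaction medium with 10 nmol DPPH radicals in ethanol and compound at the stated concentration, DPPH scavenging followed over time up to 10 min. Three independent experiments, each in triplicate.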

[4] = Antioxidant activity assessed as concentration required to scavenge 50% superoxide anions after 10 mins by spectrophotometry
[5] = Antioxidant activity assessed as scavenging of DPPH at 20.3 uM after 1 min by spectrophotometry relative to resveratrol
[6] = Antioxidant activity assessed as concentration required for 50% DPPH scavenging activity after 30 mins by spectrophotometry relative to monastrol
[7] = Antioxidant activity assessed as concentration required for 50% DPPH scavenging activity after 30 mins by spectrophotometry

| SMILES | GI50 (OVCAR-3) [µg/mL] | GI50 (NCI-H460) [µg/mL] | GI50 (HT-29) [µg/mL] | GI50 (786-0) [µg/mL] | GI50 (U-251) [µg/mL] | GI50 (PC-3) [µg/mL] | GI50 [1] [µg/mL] | Activity [2] | Activity [3] [pmol] | Activity [4] [µM] | fold change (FC) [5] | fold change (FC) [6] | IC50 [7] [µM] |
| --- | --- | --- | --- | --- | --- | --- | --- | --- | --- | --- | --- | --- | --- |
| COc1cccc2c1C(=O)c1c(O)c3c(c(O)c1C2=O)C[C@@](O)(C(=O)CO)C[C@@H]3O[C@H]1C[C@H](N)[C@H](O)[C@H](C)O1 [DOXORUBICIN] | 0.27 (≈ 0.497 µM) | < 0.025 | 0.27 (≈ 0.497 µM) | 0.18 (≈ 0.331 µM) | 0.068 (≈ 0.125 µM) | 0.24 (≈ 0.442 µM) | 0.14 (≈ 0.258 µM) |  |  |  |  |  |  |
| CCOC(=O)C1=C(C)NC(=S)NC1C1CCCCC1 (stereo not drawn) | 2.2 (≈ 7.79 µM) | 3.5 (≈ 12.4 µM) | 25.2 (≈ 89.2 µM) | 4.2 (≈ 14.9 µM) | 25.2 (≈ 89.2 µM) | 0.46 (≈ 1.63 µM) | 24.1 (≈ 85.3 µM) | inactive |  |  |  |  |  |
| CCOC(=O)C1=C(C)NC(=O)NC1c1ccc(O)c(O)c1 (stereo not drawn) | 1.6 (≈ 5.47 µM) | 34 (≈ 116 µM) | 37.8 (≈ 129 µM) | 20.7 (≈ 70.8 µM) | 0.25 (≈ 0.855 µM) | 18.2 (≈ 62.3 µM) | 2.1 (≈ 7.18 µM) | Active | 488 | 33 | 2 | 37 | 20.3 |
| CCOC(=O)C1=C(C)NC(=O)NC1c1ccc2c(c1)OCO2 (stereo not drawn) | 32.4 (≈ 106 µM) | 48.9 (≈ 161 µM) | 29.9 (≈ 98.3 µM) | 26.3 (≈ 86.4 µM) | 34.9 (≈ 115 µM) | 83.1 (≈ 273 µM) | 15.5 (≈ 50.9 µM) | inactive |  |  |  |  |  |
| CCOC(=O)C1=C(C)NC(=S)NC1c1ccc(F)cc1 (stereo not drawn) | 24.7 (≈ 83.9 µM) | 14.2 (≈ 48.2 µM) | 26.5 (≈ 90 µM) | 24.5 (≈ 83.2 µM) | 28.3 (≈ 96.1 µM) | 1.7 (≈ 5.78 µM) | 26.1 (≈ 88.7 µM) | inactive |  |  |  |  |  |
| CCOC(=O)C1=C(C)NC(=S)NC1c1ccc(O)cc1 (stereo not drawn) | 37.7 (≈ 129 µM) | > 250 | > 250 | 27.5 (≈ 94.1 µM) | 77.2 (≈ 264 µM) | 47.6 (≈ 163 µM) | 83.6 (≈ 286 µM) | inactive |  |  |  |  |  |
| CCOC(=O)C1=C(C)NC(=O)NC1c1ccccc1 (stereo not drawn) | > 250 | 28.9 (≈ 111 µM) | > 250 | > 250 | > 250 | > 250 | > 250 | inactive |  |  |  |  |  |
| CCOC(=O)C1=C(C)NC(=S)NC1c1ccc2c(c1)OCO2 (stereo not drawn) | 55.3 (≈ 173 µM) | 27 (≈ 84.3 µM) | 31.4 (≈ 98 µM) | 27 (≈ 84.3 µM) | 25.9 (≈ 80.8 µM) | 13.4 (≈ 41.8 µM) | 57.1 (≈ 178 µM) | inactive |  |  |  |  |  |
| CCOC(=O)C1=C(C)NC(=S)N[C@H]1c1cccc(O)c1 [S-MENASTROL] | 14.4 (≈ 49.3 µM) | 10.6 (≈ 36.3 µM) | 29.6 (≈ 101 µM) | 4 (≈ 13.7 µM) | 24 (≈ 82.1 µM) | 5.6 (≈ 19.2 µM) | 22.2 (≈ 75.9 µM) | inactive |  |  |  |  |  |
| CCOC(=O)C1=C(C)NC(=S)NC1c1ccc(OC)cc1 (stereo not drawn) | 0.99 (≈ 3.23 µM) | 31.4 (≈ 102 µM) | 30.6 (≈ 99.9 µM) | 25.9 (≈ 84.5 µM) | 29 (≈ 94.7 µM) | 5.5 (≈ 18 µM) | 3.2 (≈ 10.4 µM) | inactive |  |  |  |  |  |
| CCOC(=O)C1=C(C)NC(=O)NC1c1ccc(O)cc1 (stereo not drawn) | 27.3 (≈ 98.8 µM) | 40.6 (≈ 147 µM) | 28.7 (≈ 104 µM) | 25.8 (≈ 93.4 µM) | 4.2 (≈ 15.2 µM) | 136 (≈ 492 µM) | 3.2 (≈ 11.6 µM) | inactive |  |  |  |  |  |
| CCOC(=O)C1=C(C)NC(=S)NC1c1cccc(OC)c1 (stereo not drawn) | 1.3 (≈ 4.24 µM) | 29.2 (≈ 95.3 µM) | 28.3 (≈ 92.4 µM) | 24.9 (≈ 81.3 µM) | 28.1 (≈ 91.7 µM) | 10.2 (≈ 33.3 µM) | 25.6 (≈ 83.6 µM) | inactive |  |  |  |  |  |
| CCOC(=O)C1=C(C)NC(=S)NC1c1ccc(SC)cc1 (stereo not drawn) | 8.5 (≈ 26.4 µM) | 21.6 (≈ 67 µM) | 17.2 (≈ 53.3 µM) | 5.3 (≈ 16.4 µM) | 6 (≈ 18.6 µM) | 23.6 (≈ 73.2 µM) | 35.7 (≈ 111 µM) | inactive |  |  |  |  |  |
